# Activity calls are given as the source filed them. No cut-off for these calls is given here.
# How the values were obtained:
# P-gp [1] = assay: Efflux ratio in MDCK cells expressing rat P-gp assessed as ratio of permeability across basolateral to apical side over apical to basolateral side; assay type: ADME, cell-based, Canis lupus familiaris; settings: dog, MDCK-MDR1
# [2] = target: T1, Oxysterols receptor LXR-beta (Homo sapiens, UniProt P55055); assay: (§1) Agonist activity at LXRbeta (unknown origin) expressed in human H4 cells co-expressing ABCA1 promoter measured after 48 hrs by cell-based transactivation assay
# T1 sequence (P55055 whole entry): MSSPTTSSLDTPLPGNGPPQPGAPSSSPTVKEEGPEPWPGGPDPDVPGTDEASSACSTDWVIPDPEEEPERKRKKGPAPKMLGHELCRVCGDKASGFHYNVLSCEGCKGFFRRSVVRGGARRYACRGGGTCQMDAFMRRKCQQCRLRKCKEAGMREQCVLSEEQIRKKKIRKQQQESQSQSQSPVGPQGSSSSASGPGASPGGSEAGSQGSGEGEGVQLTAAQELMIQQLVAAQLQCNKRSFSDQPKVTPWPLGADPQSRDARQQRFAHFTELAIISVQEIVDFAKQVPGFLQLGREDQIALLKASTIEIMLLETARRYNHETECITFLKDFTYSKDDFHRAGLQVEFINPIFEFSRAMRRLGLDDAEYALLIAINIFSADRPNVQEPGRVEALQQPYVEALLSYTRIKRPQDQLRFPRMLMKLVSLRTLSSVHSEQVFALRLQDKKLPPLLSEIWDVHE
# [3] = target: T2, Oxysterols receptor LXR-beta (Homo sapiens) (UniProt P55055); assay: as §1
# T2 sequence (whole entry): T1 sequence (P55055 whole entry)
# [4] = target: T3, Oxysterols receptor LXR-alpha (Homo sapiens, UniProt Q13133); assay: (§2) Agonist activity at LXRalpha (unknown origin) expressed in human HepG2 cells co-expressing ABCA1 promoter measured after 48 hrs by cell-based transactivation assay
# T3 sequence (Q13133 whole entry): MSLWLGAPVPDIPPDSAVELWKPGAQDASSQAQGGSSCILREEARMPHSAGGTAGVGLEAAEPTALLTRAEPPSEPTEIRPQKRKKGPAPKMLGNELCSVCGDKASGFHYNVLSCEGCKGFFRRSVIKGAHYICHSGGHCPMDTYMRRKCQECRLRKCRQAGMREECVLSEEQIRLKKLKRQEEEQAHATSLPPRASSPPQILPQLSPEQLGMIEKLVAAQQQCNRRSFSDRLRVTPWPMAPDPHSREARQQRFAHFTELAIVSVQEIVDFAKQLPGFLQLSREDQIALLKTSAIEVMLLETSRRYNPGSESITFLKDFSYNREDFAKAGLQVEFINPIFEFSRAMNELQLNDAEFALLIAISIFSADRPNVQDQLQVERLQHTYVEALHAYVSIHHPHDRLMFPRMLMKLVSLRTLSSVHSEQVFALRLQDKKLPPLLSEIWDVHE
# [5] = target: T4, Oxysterols receptor LXR-alpha (Homo sapiens) (UniProt Q13133); assay: as §2
# T4 sequence (whole entry): T3 sequence (Q13133 whole entry)
# P-gp [6] = assay: Efflux ratio in MDCK cells expressing human P-gp assessed as ratio of permeability across basolateral to apical side over apical to basolateral side; assay type: ADME, cell-based, Canis lupus familiaris; settings: dog, MDCK-MDR1
# [7] = Solubility of the compound at pH 2; assay type: physicochemical; settings: buffer
# Cynomolgus monkey = assay: Increase in triglycerides level in cynomolgus monkey liver at >= 3 mg/kg, po qd administered for 2 weeks; assay type: ADME, organism-based, Macaca fascicularis; settings: in vivo, 336 h
# Rhesus monkey [8] = assay: Increase in apoE level in plasma of rhesus monkey at 5 mg/kg, po administered for 2 weeks; assay type: functional, organism-based; settings: Macaca mulatta
# Rhesus monkey [9] = assay: Increase in hepatic fat content in rhesus monkey at 5 mg/kg, po qd for 2 weeks by magnetic resonance spectroscopic imaging method relative to vehicle control; assay type: ADME, organism-based, Macaca mulatta; settings: in vivo, 336 h
# Rhesus monkey [10] = assay: Increase in apoE level in CSF of rhesus monkey at 5 mg/kg, po administered for 2 weeks; assay type: functional, organism-based; settings: Macaca mulatta
# Outline: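 Rhesus monkeys were dosed orally once daily for 2 weeks after randomisation on baseline lipids, liver enzymes and liver fat. CSF was taken by lumbar puncture at baseline and at trough after the last dose, and apoE was measured against baseline.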
# [11] = target: T4, Oxysterols receptor LXR-alpha (Homo sapiens); assay: Agonist activity at GST-tagged LXRalpha-LBD (unknown origin) by LanthaScreen TR-FRET liver X receptor coactivator assay T1317
# Outline: (§3)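 Cofactor recruitment assay using the ligand binding domains of LXRβ or LXRα. The read-out was EC50 and Emax, with Emax relative to a full agonist control.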
# [12] = target: T2, Oxysterols receptor LXR-beta (Homo sapiens); assay: Agonist activity at GST-tagged LXRbeta-LBD (unknown origin) by LanthaScreen TR-FRET liver X receptor coactivator assay relative to T1317; outline: as §3
# [13] = target: T1, Oxysterols receptor LXR-beta; assay: Agonist activity at GST-tagged LXRbeta-LBD (unknown origin) by LanthaScreen TR-FRET liver X receptor coactivator assay; outline: as §3
# [14] = target: T3, Oxysterols receptor LXR-alpha; assay: Agonist activity at GST-tagged LXRalpha-LBD (unknown origin) by LanthaScreen TR-FRET liver X receptor coactivator assay; outline: as §3
efflux ratio (P-gp [1]),EC50 [2],Emax [3],EC50 [4],Emax [5],efflux ratio (P-gp [6]),solubility [7],fold change (FC) (Rhesus monkey [9]),Emax [11],Emax [12],EC50 [13],EC50 [14],Structure (SMILES),Activity (Cynomolgus monkey),Activity (Rhesus monkey [8]),Activity (Rhesus monkey [10])
4.3,550 nM,91%,500 nM,24%,1.8,197 µM,,,,,,CN(C)C(=O)c1ccc(N2CCC(C3CCN(C(=O)[C@](O)(c4ccccc4)C(F)(F)F)CC3)CC2)cc1Cl,,,
,,,,,,,4,,,,,CC(C)(O)CNC(=O)Nc1ccc(C(=O)N2CCN(Cc3ccc(C(O)(C(F)(F)F)C(F)(F)F)cc3)CC2)cc1F,Toxic,Active,inactive
,770 nM,103%,280 nM,40%,,,,50%,106%,940 nM,1480 nM,CN(C)C(=O)c1ccc(-c2cnc(N3CCN(C(=O)OC(C)(C)C)CC3)c(C#N)c2)cc1Cl,,,
